Compound activity: PubChem BioAssay, several laboratories
Only some compounds are listed: those with a hit (about 1.5% of all), similar ones and a draw of the others.
NR2E3 ag-1: human photoreceptor-specific nuclear receptor agonism. inhibition of corepressor binding, % at 3.98 µM. CHO-S Gal4-NCOR/VP16-NR2E3 two-hybrid, luciferase. hit rate 0.35% among 360,000. Q9Y5X4;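 active = inhibition above the mean of all tested compounds plus 3 SD, cut at about 70% in these data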;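 note: 0% = DMSO with NR2E3 transfected cells and 100% = cells lacking NR2E3 construct; higher means lower luciferase signal from less NR2E3 corepressor binding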
NR2E3 ag-2: activates human photoreceptor nuclear receptor NR2E3 | Q9Y5X4 | GST-NR2E3/biotin-RetCOR TR-FRET, 1536-well | inhibition of corepressor binding, % at 4.78 µM | hit rate 0.12% among 320,000 | AID 2300;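 active = percent inhibition above the cutoff of mean plus 3 SD of all tested compounds, set per screening campaign, cut at about 20% in these data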;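 note: 0% = DMSO wells and 100% = biotin wells as full block of FRET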
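Test system: GST-NR2E3 and biotin-RetCOR proteins | Quantity: 1.35 nM GST-tagged NR2E3 final | Medium: Tris pH 7.5 | Also added: 7 nM biotin-RetCOR | Dosing: Compound at 4.8 µM, single dose | Timing: 5 h at 4 °C | Detection: Time-resolved FRET | Read-out basis: Percent inhibition | Benchmarks: Biotin wells as high control, 0.6% DMSO wells as low control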
Jurkat NFkB inh: inhibitors of the PMA/ionomycin-induced NF-kB reporter in Jurkat cells | hit rate 0.53% among 330,000 | PMA/ionomycin-induced NF-kB luciferase reporter, luminescence | inhibition, % at 4 µM; in the data active = inhibition above about 50%
JMJD2C inh: human JMJD2C demethylase inhibition. inhibition, % at 2.35 µM. AID 2099. hit rate 0.069% among 330,000. GST-JMJD2C(1-420) H3K9me3 demethylation, DELFIA europium. Q9H3R0;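 active = more than half of a compound's replicate wells show inhibition beyond 50%, single wells judged on their own value; inconclusive = some, but no more than half, of replicates pass 50% inhibition; inactive = no replicate passes 50% inhibition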;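 note: signal counts dimethyl H3K9 product captured on neutravidin plate; 0% = median of DMSO wells and 100% = 0.3 times that DMSO median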
Target sequence (Q9H3R0 1-420 limits assumed): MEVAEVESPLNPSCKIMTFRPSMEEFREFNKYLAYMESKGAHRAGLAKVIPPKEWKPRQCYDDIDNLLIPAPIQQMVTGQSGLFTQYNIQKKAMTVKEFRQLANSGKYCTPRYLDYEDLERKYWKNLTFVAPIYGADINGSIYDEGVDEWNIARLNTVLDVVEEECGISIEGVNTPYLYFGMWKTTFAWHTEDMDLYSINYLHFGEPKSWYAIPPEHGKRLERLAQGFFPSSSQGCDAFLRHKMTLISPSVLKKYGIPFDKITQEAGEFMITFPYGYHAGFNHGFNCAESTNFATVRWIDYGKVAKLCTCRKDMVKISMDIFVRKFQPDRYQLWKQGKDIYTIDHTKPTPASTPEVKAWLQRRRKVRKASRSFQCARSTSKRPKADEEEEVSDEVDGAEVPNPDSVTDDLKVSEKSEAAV
GalR3 antag: blocks the human galanin receptor 3 | O60755 | HEK293 GalR3-CNG cAMP membrane potential fluorescence; galR3 body fused to GalR1 C-terminus | inhibition, % at 3 µM | hit rate 0.44% among 360,000;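 active = inhibition above the screen-wide average plus 3 SD, cut at about 13% in these data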;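 note: forskolin and galanin both at EC90 stimulate the cells; cAMP rise reported by CNG channel membrane potential dye signal; 0% = forskolin plus galanin with DMSO and 100% = forskolin alone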
Target sequence (O60755 1-299 limits assumed): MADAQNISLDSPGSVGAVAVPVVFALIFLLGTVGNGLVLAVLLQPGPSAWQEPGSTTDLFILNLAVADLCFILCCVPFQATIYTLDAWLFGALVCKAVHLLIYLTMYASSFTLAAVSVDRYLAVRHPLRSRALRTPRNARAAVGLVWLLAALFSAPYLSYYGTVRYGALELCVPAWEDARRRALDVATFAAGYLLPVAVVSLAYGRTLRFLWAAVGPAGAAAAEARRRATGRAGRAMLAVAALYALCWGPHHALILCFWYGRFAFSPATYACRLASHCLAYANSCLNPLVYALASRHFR
697 NFkB inh: lowers PMA/ionomycin-induced NF-kB signal in 697 B cells; 697 B-cell NF-kB luciferase reporter, 16 h; inhibition, % at 4 µM; hit rate 0.33% among 330,000; AID 435022; in the data active = inhibition above about 35%
Jurkat NFkB conf: inhibitors of the PMA/ionomycin-induced NF-kB reporter in Jurkat cells, retest; shares compounds with Jurkat NFkB inh; inhibition, % at 4 µM; hit rate 27% among 2,700; Jurkat NF-kB luciferase, 16 h;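 active = inhibition reaching about 45% at 4 µM in either replicate, limit read from the data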;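 note: plate controls were PMA/ionomycin stimulated DMSO wells for no effect and unstimulated DMSO wells for full effect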
697 NFkB conf: inhibitors of the PMA/ionomycin-induced NF-kB reporter in 697 B cells, retest | shares compounds with 697 NFkB inh | 697 B-cell NF-kB luciferase, 16 h | inhibition, % at 4 µM | hit rate 35% among 2,000 | AID 449746; in the data active = inhibition mostly above about 28%, no sharp cut-off; inactive = mostly below about 22%
* = called active by the depositor; i = inactive; u = inconclusive; x = not tested or not shown.

SMILES	NR2E3 ag-1	NR2E3 ag-2	Jurkat NFkB inh	JMJD2C inh	GalR3 antag	697 NFkB inh	Jurkat NFkB conf	697 NFkB conf
Cc1ccc(NC(=O)c2cc(-c3cccc(O)c3)on2)cc1C	-155.1	2.9	-68.3	39.0	x	-42.7	x	x
COc1ccc(C(=O)/C(C#N)=N/Nc2ccc([N+](=O)[O-])cc2)cc1	-59.4	1.3	60.3*	x	-1.2	53.3*	59.0*	11.3
CSc1ccccc1NC(=O)c1cccs1	-5.2	-0.8	-2.7	-2.3	7.9	16.7	x	x
O=C(Nc1ccccc1)/C(=C\c1cccs1)NC(=O)c1ccccc1	-1.8	5.0	-0.9	-0.4	4.7	11.3	x	x
O/C(=C\c1ccc2ccccc2n1)c1ccc(O)cc1O	-91.1	-4.4	-170.0	-5.1	1.4	-185.8	-15.3	x
CSc1ccc(-c2nc(CSCC(=O)NCCCN3CCCC3=O)c(C)o2)cc1	31.6	1.0	8.9	-1.7	-7.2	6.9	x	x
Cc1ccc(-c2nc(-c3ccccc3)no2)cc1	-117.6	1.7	-177.2	1.2	-0.2	-294.7	-123.0	-283.1
CCC1(c2ccc(F)cc2)NC(=O)N(CC(=O)Nc2ccc(-c3nc4ccc(C)cc4s3)cc2)C1=O (stereo not drawn)	-131.7	-1.8	-185.6	1.0	1.0	-178.2	-82.5	x
O=C(Nc1ccc(-c2noc(CCc3ccccc3)n2)cc1)c1ccco1	-122.0	-2.6	-187.2	-6.9	0.9	-296.2	-83.8	-183.6
C=C1C(=O)O[C@@H]2C[C@@H](C)[C@@H]3C=CC(=O)[C@@]3(C)[C@@H](OC(C)=O)[C@H]12	x	0.4	95.7*	-3.3	-3.7	100.4*	98.3*	100.2*
Cc1ccc(C(C)C)c(OCC(=O)OCC(=O)NC2CCS(=O)(=O)C2)c1 (stereo not drawn)	-0.8	-4.6	6.4	2.0	5.8	13.5	x	x
CCOC(=O)C1CCN(C(=O)CCCCn2c(=O)[nH]c3ccccc3c2=O)CC1	8.4	0.3	0.2	0.2	-4.6	8.9	x	x
C(=N\Nc1nc(-c2cccnc2)nc2ccccc12)/c1ccccc1	-8.1	0.8	-16.1	-13.3	2.7	-25.4	x	x
Cc1ccc(NC(=O)c2ccc3c(c2)OCO3)cc1Cl	-146.8	-0.9	-199.6	14.0	-8.2	-287.4	-103.9	-246.4
Cc1nc(C)c(-c2csc(Nc3ccccn3)n2)s1	-156.6	-1.8	-131.0	1.2	-7.3	-381.0	x	-358.6
O=C(Nc1ccc2c(c1)C(=O)OC2)c1ccc(Cl)cc1	-9.4	-2.7	-12.4	8.1	-7.4	0.9	x	x
c1cc(-c2cc3cc(N4CCOCC4)ccc3o2)cs1	-94.2	3.0	-157.5	5.6	-4.0	-288.5	-83.8	-240.5
NC(=O)c1ccccc1NC(=O)c1ccc2ccccc2c1	-89.7	0.4	-174.8	-17.9	-10.2	-224.2	-104.8	x
Cn1nnc2cc(C(=O)Nc3ccc4ccccc4c3)ccc21	-112.0	1.6	-162.6	-3.5	-1.5	-166.4	-67.3	x
COc1cc(SC)ccc1C(=O)Nc1ccc2c(c1)OCCO2	-172.3	0.6	-153.8	-8.4	-6.6	-275.6	-108.5	-231.3
N=c1ccn2c(n1)O[C@H]1[C@@H](CO)[C@H](O)O[C@H]12	15.4	-0.6	53.5*	x	x	69.5*	61.2*	61.2*
CCOc1cccc2cc(-c3csc(NC(=O)CCC(=O)NCCN4CCCCC4C)n3)c(=O)oc12 (stereo not drawn)	-161.9	1.6	-200.4	3.4	-1.5	-57.4	-31.6	x
O=S(=O)(c1cccc(-c2nnc3n2CCCCC3)c1)N1CCCC1	14.1	-2.4	6.5	-2.5	-5.5	13.8	x	x
C=C1C(=O)C=C2CN(C(=O)c3ccccc3)[C@@](Cc3ccc(F)cc3)(C(=O)OC)[C@@H]12	71.9*	0.4	82.8*	7.7	x	i	75.6*	-249.6
O=C(O)c1cccc(COc2ccc(CO)cc2Cl)c1	-150.0	-0.1	94.3*	2.3	-10.2	75.4*	88.8*	59.4*
SMILES	NR2E3 ag-1	NR2E3 ag-2	Jurkat NFkB inh	JMJD2C inh	GalR3 antag	697 NFkB inh	Jurkat NFkB conf	697 NFkB conf
Oc1ccccc1C=Nc1ccccc1-c1nc2ccccc2[nH]1	-62.0	3.9	-39.5	5.8	-13.0	-268.0	x	-80.7
O=C(COc1ccc2ccccc2c1Br)Nc1cccnc1	15.1	8.1	-50.4	-0.5	-6.5	-51.9	x	x
Cc1cc(C)c(S(=O)(=O)N2CCN(C(=O)CN3C(=O)NC4(CCCC4)C3=O)CC2)c(C)c1	0.2	3.8	-0.1	7.8	-2.5	0.4	x	x
COc1ccc2[nH]c3c(c2c1)CCn1c-3nc2ccccc2c1=O	-147.3	0.3	-181.0	-9.1	x	-487.5	-126.6	-317.9
CC1(C)CC(N2CCCC2)=CC(=[N+]2CCCCCC2)C1	0.3	3.8	57.0*	21.6	55.2*	71.1*	63.2*	50.6*
c1ccc2sc(-c3ccc4c(c3)OCO4)nc2c1	-121.8	-1.1	-143.7	4.3	x	-361.4	x	-241.7
CN(C)CC(C(=O)c1ccccc1)c1ccccc1 (stereo not drawn)	20.1	1.2	38.3	3.5	1.5	-252.9	x	-24.1
Cc1ccc(NC(=O)C(=O)c2c[nH]c3ccccc23)cc1	-179.6	x	-215.0	-13.5	-4.7	-330.3	-124.2	-313.2
Cc1ccc2nc(-c3ccc(NC(=O)CN4CCN(c5ccccn5)CC4)cc3)sc2c1	-112.1	-1.8	-79.1	6.1	0.0	-289.6	x	-229.5
CC1CCc2nc(NC(=O)C3COc4ccccc4O3)sc2C1 (stereo not drawn)	-7.8	3.2	-88.9	-0.8	x	-299.5	x	-333.6
CCCCN(C)C(=O)c1cc2cc3ccc(OC)cc3nc2s1	-112.8	-0.3	-185.1	-13.7	-1.8	-275.4	-132.4	-265.9
COc1ccc(-c2nnc3c4ccccc4c(C)nn23)cc1S(=O)(=O)N1CCN(CCO)CC1	9.7	1.6	-2.1	-14.2	2.6	0.1	x	x
C/C(=N/N=C/c1ccc(N(C)C)cc1)c1ccccc1	-33.3	-4.9	-163.4	-1.5	-5.6	-273.8	0.6	-48.5
CCOc1ccc(OCc2cccc(C(=O)O)c2)cc1	-133.2	-1.2	88.0*	-3.2	-7.0	92.1*	90.2*	76.6*
Cc1ccc2oc(-c3ccc(C)c(NC(=S)NC(=O)c4cccs4)c3)nc2c1	-170.1	0.1	-169.7	-1.6	-1.6	-225.7	-86.5	x
O=C1CCc2cc(S(=O)(=O)Nc3ccccc3)cc3c2N1CC3	11.3	0.6	-9.5	u	3.6	-4.3	x	x
COc1ccc(OCc2cccc(C(=O)O)c2)cc1	-119.4	0.5	87.6*	-5.3	2.3	80.4*	88.0*	70.8*
Cc1ccc(N/C=C/C(=O)c2cccs2)cc1	-103.9	-1.1	-157.9	-1.8	-4.9	-260.8	8.8	-132.8
O=C(Nc1ccc(-c2noc(-c3cccs3)n2)cc1)c1cccnc1	-114.9	-1.4	-101.3	-11.6	0.1	-288.6	x	-279.6
Cc1ccc(C)c(C(=O)CCC(=O)NNC(=O)c2cccs2)c1	-20.0	x	-5.5	-2.0	-5.9	5.5	x	x
O=C(OCC(F)(F)F)c1cccc(COc2ccc3ccccc3c2)c1	-301.3	1.0	76.9*	1.6	-0.7	57.8*	42.1	33.4*
CCN1CCCC1CNC(=O)c1cc2c(C)nc3ccccc3c2o1 (stereo not drawn)	16.7	-0.9	-35.4	1.5	-3.2	4.5	x	x
